Test results as given in ChEMBL document CHEMBL1127568, “A new series of PDGF receptor tyrosine kinase inhibitors: 3-substituted quinoline derivatives” (J Med Chem, 1994).

Legend:
[1] = target: T1, Platelet-derived growth factor receptor (Homo sapiens, UniProt P09619+P16234); assay: Inhibition of isolated human PDGF receptor phosphorylation; type: protein-complex assay
[2] = target: Epidermal growth factor receptor (Homo sapiens, UniProt P00533); assay: Concentration required to inhibit phosphorylation of isolated human epidermal growth factor tyrosine kinase receptor by 50%
[3] = target: T1, Platelet-derived growth factor receptor; assay: Inhibition of human PDGF receptor phosphorylation; 20-30; type: protein-complex assay
[4] = target: T1, Platelet-derived growth factor receptor; assay: Inhibition of human PDGF receptor phosphorylation; 0.02-0.04; type: protein-complex assay
Method in brief: (§1)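 PDGF receptor from NIH 3T3 cell lysates (cells made quiescent 24 h in 0.5% calf serum), stimulated with 10 ng/mL PDGF for 30 min at 4 °C and immunoprecipitated on Protein A beads. Each compound ran in at least two dose-response assays.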

[5] = target: T1, Platelet-derived growth factor receptor; assay: Inhibition of human PDGF receptor phosphorylation; 0.5-3; type: protein-complex assay
[6] = target: T1, Platelet-derived growth factor receptor; assay: Inhibition of human PDGF receptor phosphorylation; 0.03-0.1; type: protein-complex assay
Method in brief: (§2)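 Receptor from quiescent NIH 3T3 cell lysates (24 h in 0.5% calf serum before lysis), stimulated with 10 ng/mL PDGF for 30 min at 4 °C, then immunoprecipitated with anti-PDGF receptor antibody on Protein A beads. Compound pre-incubated 10 min at 4 °C in 50 mM Tris, 10 mM MnCl2, pH 7.5. At least two dose-response assays per compound.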

[7] = target: T1, Platelet-derived growth factor receptor; assay: Inhibition of human PDGF receptor phosphorylation; 0.015-0.025; type: protein-complex assay; method in brief: as §1
[8] = target: T1, Platelet-derived growth factor receptor; assay: Inhibition of human PDGF receptor phosphorylation; 0.05-0.07; type: protein-complex assay; method in brief: as §1
[9] = target: T1, Platelet-derived growth factor receptor; assay: Inhibition of human PDGF receptor phosphorylation; 0.1-0.6; type: protein-complex assay; method in brief: as §2
[10] = target: T1, Platelet-derived growth factor receptor; assay: Inhibition of human PDGF receptor phosphorylation; 0.15-0.5; type: protein-complex assay; method in brief: as §1
[11] = target: T1, Platelet-derived growth factor receptor; assay: Inhibition of human PDGF receptor phosphorylation; 0.003-0.005; type: protein-complex assay
[12] = target: T1, Platelet-derived growth factor receptor; assay: Inhibition of human PDGF receptor phosphorylation; 0.1-0.4; type: protein-complex assay; method in brief: as §1
[13] = target: T1, Platelet-derived growth factor receptor; assay: Inhibition of human PDGF receptor phosphorylation; 0.008-0.07; type: protein-complex assay
[14] = target: T1, Platelet-derived growth factor receptor; assay: Inhibition of human PDGF receptor phosphorylation; 0.07-0.15; type: protein-complex assay
[15] = target: T1, Platelet-derived growth factor receptor; assay: Inhibition of human PDGF receptor phosphorylation; 6-10; type: protein-complex assay
[16] = target: T1, Platelet-derived growth factor receptor; assay: Concentration required to inhibit phosphorylation of isolated human PDGF receptor by 50%; 0.3-1; type: protein-complex assay; method in brief: as §1
[17] = target: T1, Platelet-derived growth factor receptor; assay: Inhibition of human PDGF receptor phosphorylation; 0.001-0.015; type: protein-complex assay
[18] = target: cAMP-dependent protein kinase (PKA) (Homo sapiens, UniProt P22694+P17612+P22612); assay: Test for the inhibition of protein kinase A; type: protein assay
[19] = target: T1, Platelet-derived growth factor receptor; assay: Inhibition of human PDGF receptor phosphorylation; 0.3-0.5; type: protein-complex assay; method in brief: as §1
[20] = target: T1, Platelet-derived growth factor receptor; assay: Inhibition of human PDGF receptor phosphorylation; 0.1-0.8; type: protein-complex assay; method in brief: as §1
[21] = target: T1, Platelet-derived growth factor receptor; assay: Inhibition of human PDGF receptor phosphorylation; 0.004-0.025; type: protein-complex assay; method in brief: as §1
[22] = target: T1, Platelet-derived growth factor receptor; assay: Inhibition of human PDGF receptor phosphorylation; 0.02-0.05; type: protein-complex assay; method in brief: as §1
[23] = target: T1, Platelet-derived growth factor receptor; assay: Inhibition of human PDGF receptor phosphorylation; 0.01-0.02; type: protein-complex assay
[24] = target: T1, Platelet-derived growth factor receptor; assay: Inhibition of human PDGF receptor phosphorylation; 0.5-2; type: protein-complex assay
[25] = target: T1, Platelet-derived growth factor receptor; assay: Inhibition of human PDGF receptor phosphorylation; 0.002-0.06; type: protein-complex assay; method in brief: as §1
[26] = target: T1, Platelet-derived growth factor receptor; assay: Inhibition of human PDGF receptor phosphorylation; 0.2-0.6; type: protein-complex assay; method in brief: as §1
[27] = target: T1, Platelet-derived growth factor receptor; assay: Inhibition of human PDGF receptor phosphorylation; 2-4; type: protein-complex assay
[28] = target: T1, Platelet-derived growth factor receptor; assay: Inhibition of human PDGF receptor phosphorylation; 1-7; type: protein-complex assay
[29] = target: T1, Platelet-derived growth factor receptor; assay: Inhibition of human PDGF receptor phosphorylation; 1-2; type: protein-complex assay; method in brief: as §1
[30] = target: T1, Platelet-derived growth factor receptor; assay: Inhibition of human PDGF receptor phosphorylation; 0.007-0.03; type: protein-complex assay

Chain of Epidermal growth factor receptor (P00533 whole entry): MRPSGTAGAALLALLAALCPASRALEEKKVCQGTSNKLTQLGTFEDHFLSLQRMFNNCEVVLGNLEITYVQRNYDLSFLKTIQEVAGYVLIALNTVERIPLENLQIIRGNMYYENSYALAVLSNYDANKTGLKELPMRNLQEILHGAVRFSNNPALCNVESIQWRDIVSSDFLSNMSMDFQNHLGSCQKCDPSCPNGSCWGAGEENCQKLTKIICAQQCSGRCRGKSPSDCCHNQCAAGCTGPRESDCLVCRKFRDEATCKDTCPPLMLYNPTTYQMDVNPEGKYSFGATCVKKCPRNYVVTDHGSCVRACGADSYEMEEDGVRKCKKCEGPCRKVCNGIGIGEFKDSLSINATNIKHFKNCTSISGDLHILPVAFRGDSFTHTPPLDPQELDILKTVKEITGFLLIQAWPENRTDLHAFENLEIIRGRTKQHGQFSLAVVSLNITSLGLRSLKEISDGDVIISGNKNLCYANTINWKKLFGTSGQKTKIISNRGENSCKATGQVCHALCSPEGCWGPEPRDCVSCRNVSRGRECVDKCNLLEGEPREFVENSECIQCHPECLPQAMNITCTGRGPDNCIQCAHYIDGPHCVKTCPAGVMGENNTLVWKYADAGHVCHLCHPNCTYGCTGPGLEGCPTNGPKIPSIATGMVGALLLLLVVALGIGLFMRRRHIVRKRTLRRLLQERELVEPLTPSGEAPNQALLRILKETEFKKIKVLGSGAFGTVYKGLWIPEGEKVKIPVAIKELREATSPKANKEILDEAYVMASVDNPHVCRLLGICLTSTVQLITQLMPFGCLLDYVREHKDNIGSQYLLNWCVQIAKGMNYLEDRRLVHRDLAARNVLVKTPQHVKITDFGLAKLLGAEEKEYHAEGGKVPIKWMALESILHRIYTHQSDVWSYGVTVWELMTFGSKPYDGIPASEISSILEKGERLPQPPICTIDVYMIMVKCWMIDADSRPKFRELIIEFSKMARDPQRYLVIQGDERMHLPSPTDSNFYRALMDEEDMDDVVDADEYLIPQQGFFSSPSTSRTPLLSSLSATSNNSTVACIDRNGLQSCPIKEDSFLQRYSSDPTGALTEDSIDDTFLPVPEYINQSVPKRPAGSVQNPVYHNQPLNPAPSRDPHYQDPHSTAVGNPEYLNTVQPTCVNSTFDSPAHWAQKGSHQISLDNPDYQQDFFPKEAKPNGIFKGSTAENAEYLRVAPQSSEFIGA

Cc1ccc(C)c2ncc(-c3ccsc3)cc12
IC50 [1]: > 50000 nM
IC50 [2]: > 20000 nM

COc1cc2cc(-c3ccc4ccccc4c3)cnc2cc1OC
IC50 [1]: ≥ 20000 nM
IC50 [2]: > 20000 nM

COc1cc2cccnc2cc1OC
IC50 [2]: > 20000 nM
IC50 [3]: 30000 nM

COc1cc2cc(O)cnc2cc1OC
IC50 [1]: ≥ 20000 nM
IC50 [2]: > 20000 nM

COc1cc2cc(C3=CCCC3)cnc2cc1OC
IC50 [4]: 40 nM
IC50 [2]: > 20000 nM

COc1ccc(/C=C(\C#N)c2cccnc2)cc1OC
IC50 [5]: 3000 nM
IC50 [2]: 700 nM

COc1ccc(/C=C/c2cnc3cc(OC)c(OC)cc3c2)cc1
IC50 [6]: 100 nM
IC50 [2]: > 20000 nM

COc1cc2cc(-c3cccc(F)c3)cnc2cc1OC
IC50 [2]: > 20000 nM
IC50 [7]: 25 nM

COc1ccc2ncc(-c3ccsc3)cc2c1
IC50 [2]: > 20000 nM
IC50 [8]: 70 nM

COc1cc2cc(-c3c[nH]c4ccccc34)cnc2cc1OC
IC50 [9]: 600 nM
IC50 [2]: > 20000 nM

COc1cc2cc(-c3ccc(OC)c([N+](=O)[O-])c3)cnc2cc1OC
IC50 [2]: > 20000 nM
IC50 [10]: 500 nM

COc1ccc(-c2cnc3cc(OC)c(OC)cc3c2)cc1F
IC50 [11]: 5 nM
IC50 [2]: > 20000 nM

COc1ccc(-c2cnc3cc(OC)c(OC)cc3c2)cc1C
IC50 [2]: > 20000 nM
IC50 [12]: 400 nM

COc1ccc(-c2cnc3cc(OC)c(OC)cc3c2)cn1
IC50 [13]: 70 nM
IC50 [2]: > 20000 nM

COc1cc2cc(-c3ccc([N+](=O)[O-])cc3)cnc2cc1OC
IC50 [14]: 150 nM
IC50 [2]: > 20000 nM

Oc1cc2cc(-c3cccnc3)cnc2cc1O
IC50 [15]: 10000 nM
IC50 [2]: 500 nM

COc1cc2cc(C#CC3CCCCC3)cnc2cc1OC
IC50 [16]: 1000 nM
IC50 [2]: > 20000 nM

COc1cc2cc(-c3ccc(N(C)C)cc3)cnc2cc1OC
IC50 [1]: 10000 nM
IC50 [2]: > 20000 nM

COc1ccc(-c2cnc3cc(OC)c(OC)cc3c2)cc1
IC50 [17]: 15 nM
IC50 [2]: > 20000 nM
IC50 [18]: > 200000 nM

COc1cc2cc(CCC3CCCCC3)cnc2cc1OC
IC50 [2]: > 20000 nM
IC50 [19]: 500 nM

COc1cc2cc(-c3cccnc3)cnc2cc1OC
IC50 [20]: 800 nM
IC50 [2]: > 25000 nM

Fc1ccc2cc(-c3ccsc3)cnc2c1
IC50 [21]: 25 nM
IC50 [2]: > 20000 nM

COc1cc2cc(C#Cc3ccccc3)cnc2cc1OC
IC50 [2]: > 20000 nM
IC50 [22]: 50 nM

COc1cc2cc(-c3ccsc3)cnc2cc1OC
IC50 [23]: 20 nM
IC50 [2]: > 20000 nM
IC50 [18]: > 200000 nM

COc1cc2cc(-c3ccc(C)cc3)cnc2cc1OC
IC50 [2]: > 20000 nM
IC50 [24]: 2000 nM

COc1ccc2cc(-c3ccsc3)cnc2c1
IC50 [2]: > 20000 nM
IC50 [25]: 60 nM

c1cc(-c2cnc3cc4c(cc3c2)OCO4)cs1
IC50 [26]: 600 nM
IC50 [2]: > 20000 nM

Fc1cc2cc(-c3ccsc3)cnc2cc1F
IC50 [27]: 4000 nM

COc1cc2cc(-c3ccc(Cl)c(Cl)c3)cnc2cc1OC
IC50 [2]: > 20000 nM
IC50 [28]: 7000 nM

COc1cccc(-c2cnc3cc(OC)c(OC)cc3c2)c1
IC50 [29]: 2000 nM
IC50 [2]: > 20000 nM

COc1cc2cc(-c3ccc(Cl)s3)cnc2cc1OC
IC50 [30]: 30 nM
IC50 [2]: > 20000 nM

COc1ccc2cc(-c3c[nH]c4ccccc34)cnc2c1OC
IC50 [1]: > 50000 nM
IC50 [2]: > 20000 nM
